# Tests used:
# P. aeruginosa ATCC 27853 = assay: MIC and MBC, micro-broth dilution; type: cell-based; details: Pseudomonas aeruginosa, ATCC27853, 24 h
# Summary of the method: (§1)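 Strains were grown aerobically for 24 h at 37°C. Two-fold serial dilutions of test peptide were made in 96-well plates, and an equal volume of bacterial suspension at 1 × 10⁶ CFU/mL was added. Plates were incubated for 24 h at 37°C, with gentamicin as control. MIC was taken as the lowest concentration preventing growth.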
# A. baumannii ATCC 19606 = assay: MIC and MBC, micro-broth dilution; type: cell-based; details: Acinetobacter baumannii, ATCC19606, 24 h
# Summary of the method: as §1
# S. aureus ATCC 25923 [1] = assay: Radial diffusion assay; type: cell-based, Staphylococcus aureus; details: RDA, Mueller-Hinton agar, 1 × 10^6 CFU/mL, 24 hours at 37°C, done 3 times
# E. coli ATCC 25922 = assay: MIC and MBC, micro-broth dilution; type: cell-based; details: Escherichia coli, ATCC25922, 24 h
# Summary of the method: as §1
# S. aureus ATCC 25923 [2] = assay: MIC and MBC, micro-broth dilution; type: cell-based; details: Staphylococcus aureus, ATCC25923, 24 h
# Summary of the method: as §1
compound,measurement,setting,value
"CNC(C)C1CCC(N)C(OC2C(N)CC(N)C(OC3OCC(C)(O)C(NC)C3O)C2O)O1 (centres unmarked) [Gentamicin, gentamicin]",MIC,P. aeruginosa ATCC 27853,4000 µM
same,MIC,A. baumannii ATCC 19606,8000 µM
same,diameter of the inhibition zone,S. aureus ATCC 25923 [1],26 mm
same,MIC,E. coli ATCC 25922,1000 µM
same,MIC,S. aureus ATCC 25923 [2],2000 µM

# From PMC11780632 (Bioinformatics and Biology Insights, 2025)
